Values belong to the molecule of their own block, whether it stands above or below them.
Key:
[1] = target: T1, Melanocyte-stimulating hormone receptor (Homo sapiens, UniProt Q01726); test: Maximum effect on human MC1R expressed in HEK293 cells assessed as intracellular cAMP accumulation at 0.0001 to 10 uM; format: functional, cell-based
In short: (§1)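 Transfected HEK293 cells, grown in MEM with 10% FBS, seeded 48 h before assay (50,000 cells/well). Cells preincubated 1 min at 37 °C in Earle's balanced salt solution with IBMX, then exposed 3 min at 37 °C to peptide at 10−10 to 10−5 M. Reaction stopped with ice-cold Tris/EDTA and boiling for 7 min. cAMP in supernatant measured by [3H]cAMP/PKA competition against a standard curve. EC50 from nonlinear least-squares fit, two experiments in triplicate.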
Target sequence in this assay (Q01726 whole entry, looked up): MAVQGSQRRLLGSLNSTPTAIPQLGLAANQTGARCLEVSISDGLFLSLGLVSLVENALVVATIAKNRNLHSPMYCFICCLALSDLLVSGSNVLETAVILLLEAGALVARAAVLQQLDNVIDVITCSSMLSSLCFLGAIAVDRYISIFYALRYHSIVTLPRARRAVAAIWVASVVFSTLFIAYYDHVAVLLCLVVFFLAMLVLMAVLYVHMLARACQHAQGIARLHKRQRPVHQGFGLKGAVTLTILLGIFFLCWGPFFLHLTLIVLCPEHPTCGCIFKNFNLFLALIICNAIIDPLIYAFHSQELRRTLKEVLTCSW

Melanocortin receptor 3 [2] = target: T2, Melanocortin receptor 3 (Homo sapiens, UniProt P41968); test: Maximum effect on human MC3R expressed in HEK293 cells assessed as intracellular cAMP accumulation at 0.0001 to 10 uM; format: functional, cell-based; in short: as §1
T2 sequence (P41968 whole entry): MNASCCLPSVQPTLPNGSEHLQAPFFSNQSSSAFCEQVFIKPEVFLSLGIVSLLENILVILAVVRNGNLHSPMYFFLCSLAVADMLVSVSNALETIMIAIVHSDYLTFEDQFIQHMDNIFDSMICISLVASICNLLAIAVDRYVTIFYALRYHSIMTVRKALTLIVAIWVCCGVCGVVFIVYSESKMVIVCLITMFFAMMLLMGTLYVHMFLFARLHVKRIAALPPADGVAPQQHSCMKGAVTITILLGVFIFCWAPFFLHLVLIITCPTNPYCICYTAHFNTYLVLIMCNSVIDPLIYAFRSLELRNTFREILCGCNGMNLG

Melanocortin receptor 4 [3] = target: T3, Melanocortin receptor 4 (Homo sapiens, UniProt P32245); test: Maximum effect on human MC4R expressed in HEK293 cells assessed as intracellular cAMP accumulation at 0.0001 to 10 uM; format: functional, cell-based; in short: as §1
T3 sequence (P32245 whole entry): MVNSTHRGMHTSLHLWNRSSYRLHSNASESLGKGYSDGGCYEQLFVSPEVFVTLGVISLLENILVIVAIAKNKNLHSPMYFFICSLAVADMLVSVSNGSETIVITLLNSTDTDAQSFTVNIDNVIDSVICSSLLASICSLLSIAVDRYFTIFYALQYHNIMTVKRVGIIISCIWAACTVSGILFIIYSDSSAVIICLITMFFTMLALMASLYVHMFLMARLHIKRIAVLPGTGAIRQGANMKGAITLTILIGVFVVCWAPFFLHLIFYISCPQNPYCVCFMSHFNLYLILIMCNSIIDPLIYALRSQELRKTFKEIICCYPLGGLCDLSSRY

Melanocortin receptor 5 [4] = target: T4, Melanocortin receptor 5 (Homo sapiens, UniProt P33032); test: Maximum effect on human MC5R expressed in HEK293 cells assessed as intracellular cAMP accumulation at 0.0001 to 10 uM; format: functional, cell-based; in short: as §1
T4 sequence (P33032 whole entry): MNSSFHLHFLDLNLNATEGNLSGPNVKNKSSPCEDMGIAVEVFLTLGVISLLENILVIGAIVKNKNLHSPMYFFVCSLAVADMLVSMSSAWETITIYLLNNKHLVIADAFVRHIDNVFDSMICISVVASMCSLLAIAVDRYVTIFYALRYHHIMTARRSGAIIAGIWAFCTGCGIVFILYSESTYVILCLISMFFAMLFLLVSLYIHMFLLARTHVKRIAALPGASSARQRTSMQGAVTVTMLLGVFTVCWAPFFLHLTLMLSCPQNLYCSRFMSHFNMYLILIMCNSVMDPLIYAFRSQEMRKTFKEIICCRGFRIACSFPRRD

[5] = target: T1, Melanocyte-stimulating hormone receptor; test: Displacement of [125I]NDPalphaMSH from human MC1R expressed in HEK293 cells; format: cell-based
In short: (§2)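 Whole HEK293 cells stably expressing the receptor, seeded 48 h before assay (50,000 cells/well), washed with MEM/25 mM bicarbonate. Cells lysed with NaOH/Triton X-100 and counted by gamma counting. IC50 from nonlinear least-squares fit, two experiments in triplicate.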
Target sequence in this assay (Q01726 whole entry): as the sequence (Q01726 whole entry, looked up) above

[6] = target: T1, Melanocyte-stimulating hormone receptor; test: Effect on human MC1R expressed in HEK293 cells assessed as intracellular cAMP accumulation; format: functional, cell-based; in short: as §1
Target sequence in this assay (Q01726 whole entry): as the sequence (Q01726 whole entry, looked up) above

Melanocortin receptor 3 [7] = target: T2, Melanocortin receptor 3; test: Displacement of [125I]NDPalphaMSH from human MC3R expressed in HEK293 cells; format: cell-based; in short: as §2
Melanocortin receptor 3 [8] = target: T2, Melanocortin receptor 3; test: Effect on human MC3R expressed in HEK293 cells assessed as intracellular cAMP accumulation; format: functional, cell-based; in short: as §1
Melanocortin receptor 4 [9] = target: T3, Melanocortin receptor 4; test: Displacement of [125I]NDPalphaMSH from human MC4R expressed in HEK293 cells; format: cell-based; in short: as §2
Melanocortin receptor 4 [10] = target: T3, Melanocortin receptor 4; test: Effect on human MC4R expressed in HEK293 cells assessed as intracellular cAMP accumulation; format: functional, cell-based; in short: as §1
Melanocortin receptor 5 [11] = target: T4, Melanocortin receptor 5; test: Displacement of [125I]NDPalphaMSH from human MC5R expressed in HEK293 cells; format: cell-based; in short: as §2
Melanocortin receptor 5 [12] = target: T4, Melanocortin receptor 5; test: Effect on human MC5R expressed in HEK293 cells assessed as intracellular cAMP accumulation; format: functional, cell-based; in short: as §1

Activity [1]: 60%
Activity (Melanocortin receptor 3 [2]): 55%
Activity (Melanocortin receptor 4 [3]): 33%
Activity (Melanocortin receptor 5 [4]): 45%
SMILES: CCCC[C@H](N)C(=O)N[C@H]1CC(=O)NCCCC[C@@H](C(N)=O)NC(=O)[C@H](Cc2c[nH]c3ccccc23)NC(=O)[C@H](CCCNC(=N)N)NC(=O)[C@@H](Cc2ccc(Cl)cc2)N2Cc3ccccc3CC(NC1=O)C2=O (stereo not given in full)

IC50 ([5]; hek293): > 10000 nM
EC50 ([6]; hek293): > 10000 nM
IC50 (Melanocortin receptor 3 [7]; hek293): > 10000 nM
EC50 (Melanocortin receptor 3 [8]; hek293): > 10000 nM
IC50 (Melanocortin receptor 4 [9]; hek293): > 10000 nM
EC50 (Melanocortin receptor 4 [10]; hek293): > 10000 nM
IC50 (Melanocortin receptor 5 [11]; hek293): > 10000 nM
EC50 (Melanocortin receptor 5 [12]; hek293): > 10000 nM
SMILES: CCCC[C@H](NC(C)=O)C(=O)N[C@@H](CC(=O)O)C(=O)N[C@H]1Cc2ccccc2CN([C@H](Cc2ccccc2)C(=O)N[C@@H](CCCN=C(N)N)C(=O)N[C@@H](Cc2c[nH]c3ccccc23)C(=O)N[C@@H](CCCCN)C(N)=O)C1=O

IC50 [5]: > 1000 nM
EC50 [6]: 900 nM
IC50 (Melanocortin receptor 3 [7]): 29 nM
EC50 (Melanocortin receptor 3 [8]): > 1000 nM
IC50 (Melanocortin receptor 4 [9]): 2000 nM
EC50 (Melanocortin receptor 4 [10]): 3200 nM
IC50 (Melanocortin receptor 5 [11]): 123 nM
EC50 (Melanocortin receptor 5 [12]): 180 nM
SMILES: CCCC[C@H](N)C(=O)N[C@H]1CC(=O)NCCCC[C@@H](C(N)=O)NC(=O)[C@H](Cc2c[nH]c3ccccc23)NC(=O)[C@H](CCCN=C(N)N)NC(=O)[C@@H](Cc2ccc(Cl)cc2)N2Cc3ccccc3CC(NC1=O)C2=O (stereo not given in full)

Activity [1]: 0%
Activity (Melanocortin receptor 3 [2]): 0%
Activity (Melanocortin receptor 4 [3]): 0%
Activity (Melanocortin receptor 5 [4]): 0%
SMILES: CCCC[C@@H](NC(C)=O)C(=O)N[C@@H](CC(=O)O)C(=O)NC1Cc2ccccc2CN([C@@H](Cc2ccccc2)C(=O)N[C@@H](CCCNC(=N)N)C(=O)N[C@@H](Cc2c[nH]c3ccccc23)C(=O)N[C@@H](CCCCN)C(N)=O)C1=O (stereo not given in full)

Activity [1]: 100%
SMILES: CCCC[C@H](N)C(=O)N[C@H]1CC(=O)NCCCC[C@@H](C(N)=O)NC(=O)[C@H](Cc2c[nH]c3ccccc23)NC(=O)[C@H](CCCNC(=N)N)NC(=O)[C@@H](Cc2ccc3ccccc3c2)NC(=O)[C@H](Cc2cnc[nH]2)NC1=O
